Measured values: ChEMBL document CHEMBL1149788, “Synthesis and biochemical evaluation of guanidino-alkyl-ribitol derivatives as nucleoside hydrolase inhibitors” (Eur J Med Chem, 2008)
pKi: −log10 of the molar value.

Legend:
IAG-nucleoside hydrolase = molecular target: T1, IAG-nucleoside hydrolase (Trypanosoma vivax, UniProt Q9GPQ4); assay: Inhibition of Trypanosoma vivax IAG-nucleoside hydrolase expressed in Escherichia coli WK6
T1 sequence (Q9GPQ4 whole entry): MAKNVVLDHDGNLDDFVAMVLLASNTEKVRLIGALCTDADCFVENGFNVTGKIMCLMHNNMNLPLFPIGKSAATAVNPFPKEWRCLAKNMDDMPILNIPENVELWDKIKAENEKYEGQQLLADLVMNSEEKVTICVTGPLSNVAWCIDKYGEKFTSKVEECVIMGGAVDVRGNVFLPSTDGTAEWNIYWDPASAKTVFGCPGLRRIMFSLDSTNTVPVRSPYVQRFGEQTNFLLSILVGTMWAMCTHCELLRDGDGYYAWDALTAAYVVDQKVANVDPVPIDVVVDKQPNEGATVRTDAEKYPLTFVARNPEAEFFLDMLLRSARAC
In short: (§1)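 His6-tagged enzyme purified by Ni-NTA then Superdex-200 gel filtration; concentration per monomer from ε280 47752 M⁻¹ cm⁻¹. Initial rates of hydrolysis of fixed p-nitrophenyl-β-D-ribofuranoside at ≥5 inhibitor concentrations, 50 mM phosphate pH 7.0, 35 °C. p-Nitrophenolate release read at 400 nm (ε 12 mM⁻¹ cm⁻¹). Ki from competitive-inhibition fit via Dixon plot (1/vi vs I).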

[1] = molecular target: T2, IAG-nucleoside hydrolase (Trypanosoma vivax) (UniProt Q9GPQ4); assay: Binding affinity to Trypanosoma vivax IAG-nucleoside hydrolase; in short: as §1
T2 sequence (whole entry): T1 sequence (Q9GPQ4 whole entry)

SMILES: NC(N)=NC[C@@H]1O[C@H](CO)[C@@H](O)[C@H]1O
- pKi (IAG-nucleoside hydrolase): 3.26

SMILES: NC(N)=NCC[C@@H]1O[C@H](CO)[C@@H](O)[C@H]1O
- pKi (IAG-nucleoside hydrolase): 3.51

SMILES: NC(N)=NCCC[C@@H]1O[C@H](CO)[C@@H](O)[C@H]1O
- pKi (IAG-nucleoside hydrolase): 3.17

SMILES: OCC1[C@@H](O)[C@@H](O)CN1Cc1ccccc1 (single isomer, unassigned)
- pKi (IAG-nucleoside hydrolase): 4.23

SMILES: O[C@@H]1[C@H](O)[C@H](O)CO[C@H]1O
- Activity [1]: 148 mM

SMILES: N=C(N)NCCCN1C[C@H](O)[C@H](O)[C@H]1CO
- pKi (IAG-nucleoside hydrolase): 4.40

SMILES: NC(N)=NCCN1C[C@H](O)[C@H](O)[C@H]1CO
- pKi (IAG-nucleoside hydrolase): 3.54

SMILES: N=C(N)Nc1ccc(CN2C[C@H](O)[C@H](O)[C@H]2CO)cc1
- pKi (IAG-nucleoside hydrolase): 5.15

SMILES: N=C(N)c1ccc(CN2C[C@H](O)[C@H](O)[C@H]2CO)cc1
- pKi (IAG-nucleoside hydrolase): 5.17

SMILES: N=C(N)NCC[C@@H]1N[C@H](CO)[C@@H](O)[C@H]1O
- pKi (IAG-nucleoside hydrolase): 4.74

SMILES: CC(C[C@@H]1O[C@H](CO)[C@@H](O)[C@H]1O)N=C(N)N (some centres undefined)
- pKi (IAG-nucleoside hydrolase): 3.16

SMILES: C[N+](C)(C)C[C@@H]1O[C@H](CO)[C@@H](O)[C@H]1O
- pKi (IAG-nucleoside hydrolase): 2.89

SMILES: NC(=O)[C@@H]1O[C@H](CO)[C@H](O)[C@@H]1O
- pKi (IAG-nucleoside hydrolase): 2.35

SMILES: OC[C@H]1NC[C@H](O)[C@@H]1O [IMINORIBITOL]
- pKi (IAG-nucleoside hydrolase): 5.21
